Measured values taken from ChEMBL document CHEMBL1140923, “Discovery of imidazo[1,2-b]thiazole derivatives as novel SIRT1 activators” (J Med Chem, 2009).

How the values were obtained:
[1] = molecular target: T1, NAD-dependent protein deacetylase sirtuin-1 (Homo sapiens) (UniProt Q96EB6); test: Activation of human SIRT1 expressed in Escherichia coli BL21Start assessed as concentration required to increase 50% enzyme activity by mass spectrometry assay
T1 sequence (whole entry): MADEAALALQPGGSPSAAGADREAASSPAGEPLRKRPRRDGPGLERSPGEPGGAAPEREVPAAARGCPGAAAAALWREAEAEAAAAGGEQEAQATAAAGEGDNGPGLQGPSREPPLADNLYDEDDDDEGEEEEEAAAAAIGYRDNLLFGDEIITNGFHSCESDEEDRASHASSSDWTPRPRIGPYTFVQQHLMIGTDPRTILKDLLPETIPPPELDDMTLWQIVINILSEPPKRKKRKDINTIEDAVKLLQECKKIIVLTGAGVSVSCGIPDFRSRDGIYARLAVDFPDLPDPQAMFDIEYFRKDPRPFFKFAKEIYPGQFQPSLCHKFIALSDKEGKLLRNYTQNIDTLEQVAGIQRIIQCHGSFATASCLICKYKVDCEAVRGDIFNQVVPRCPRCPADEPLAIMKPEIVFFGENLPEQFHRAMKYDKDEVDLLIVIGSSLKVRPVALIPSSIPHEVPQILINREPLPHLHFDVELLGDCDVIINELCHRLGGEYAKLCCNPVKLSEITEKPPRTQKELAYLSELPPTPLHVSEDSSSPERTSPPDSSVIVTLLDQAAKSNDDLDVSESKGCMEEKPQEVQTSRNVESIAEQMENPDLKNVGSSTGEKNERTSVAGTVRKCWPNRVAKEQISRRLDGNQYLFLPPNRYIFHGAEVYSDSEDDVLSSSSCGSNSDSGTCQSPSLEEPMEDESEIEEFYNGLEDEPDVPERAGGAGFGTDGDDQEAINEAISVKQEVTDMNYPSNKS
In short: (§1)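 Truncated SIRT1 was expressed in E. coli BL21Start (DE3) and purified on Ni2+ chelate. Reaction: 10 nM enzyme, 0.5 µM biotinylated, fluorophore-tagged p53-derived 20-mer acetyl-lysine peptide and 120 µM NAD+, in 50 mM Tris-acetate pH 8 with NaCl, KCl, MgCl2, 5 mM DTT and 0.05% BSA; DMSO vehicle; 25 min at 25 °C. Stopped with formic acid/nicotinamide; acetylated versus deacetylated peptide read by mass spectrometry. EC1.5 is the concentration raising activity by 50%, the mean of three titration curves.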

[2] = molecular target: T1, NAD-dependent protein deacetylase sirtuin-1 (Homo sapiens); test: Activation of human SIRT1 expressed in Escherichia coli BL21Start assessed as maximum activation of enzyme activity by mass spectrometry assay; in short: as §1
[3] = Oral bioavailability in C57BL/6 mouse at 100 mg/kg; format: ADME, organism-based; conditions: in vivo
In short: (§2)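 Male C57BL/6 mice (18-22 g; 3 per dose group per time point), given 100 mg/kg po as the hydrochloride salt in 2% HPMC + 0.2% DOSS, or 10 mg/kg iv by tail vein in 10% ethanol/40% polyethylene glycol/50% H2O. Plasma was taken at 5, 30, 120 and 360 min after dosing and drug levels were measured.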

[4] = AUC in C57BL/6 mouse at 100 mg/kg, po or 10 mg/kg, iv; format: ADME, organism-based; conditions: plasma; in short: as §2
[5] = Solubility in buffer at pH 7.4 by HPLC method; format: physicochemical
In short: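 Kinetic solubility was measured in pH 7.4 buffer by HPLC.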

[6] = Solubility in water; format: physicochemical
[7] = Terminal half life in C57BL/6 mouse at 100 mg/kg, po or 10 mg/kg, iv; format: ADME, organism-based; conditions: in vivo, read-out: beta t1/2 (converted); in short: as §2
[8] = Metabolic stability in mouse microsomes assessed as half life; format: ADME, Microsome
[9] = Cmax in C57BL/6 mouse at 100 mg/kg, po or 10 mg/kg, iv; format: ADME, organism-based; conditions: in vivo; in short: as §2
[10] = Metabolic stability in human microsomes assessed as half life; format: ADME, Microsome

Row | Structure (SMILES) | Activity [1] [µM] | Activity [2] [%] | other results
1 | COc1cc(C(=O)Nc2ccccc2-c2cn3c(CN(C)C)csc3n2)cc(OC)c1OC | 1.9 | 270 | 
2 | COc1ccc(C(=O)Nc2ccccc2-c2cn3c(CN4CCNCC4)csc3n2)cc1F | 6.2 | 619 | 
3 | Oc1ccc(/C=C/c2cc(O)cc(O)c2)cc1 | 48 | 250 | 
4 | COc1cc(F)cc(C(=O)Nc2ccccc2-c2cn3c(CN4CCNCC4)csc3n2)c1 | 2.1 | 662 | 
5 | O=C(Nc1ccccc1-c1cn2c(CN3CCNCC3)csc2n1)c1ccc2c(c1)OCO2 | 4.9 | 332 | 
6 | O=C(Nc1ccccc1-c1cn2c(CN3CCNCC3)csc2n1)c1ccccc1 | 25 | 322 | 
7 | COc1cccc(C(=O)Nc2ccccc2-c2cn3c(CN4CCNCC4)csc3n2)c1 | 3.7 | 928 | 
8 | O=C(Nc1ccccc1-c1cn2c(CN3CCNCC3)csc2n1)c1cnc2ccccc2c1 | 0.68 | 301 | 
9 | O=C(Nc1ccccc1-c1cn2c(CN3CCNCC3)csc2n1)c1cccc2cccnc12 | 45 | 208 | 
10 | O=C(Nc1ccccc1-c1cn2c(CN3CCNCC3)csc2n1)c1cc2ccccc2o1 | 0.61 | 381 | 
11 | O=C(Nc1ccccc1-c1cn2c(CN3CCNCC3)csc2n1)c1cccc(OC(F)(F)F)c1 | 0.9 | 665 | 
12 | COc1cc(C(=O)Nc2cccc(-c3cn4ccsc4n3)c2)cc(OC)c1OC | 7.5 | 380 | 
13 | COc1cc(C(=O)Nc2cccc(-c3nc4ncccc4o3)c2)cc(OC)c1OC | 11 | 388 | 
14 | COc1ccc(C(=O)Nc2ccccc2-c2cn3c(CN4CCNCC4)csc3n2)cc1OC | 4.5 | 406 | 
15 | COc1cc(C(=O)Nc2ccccc2-c2cn3c(CN4CCNCC4)csc3n2)cc(OC)c1OC | 1.8 | 271 | bioavailability [3]: 40%; AUC [4]: 45 µg·h/mL; solubility [5]: > 100 µM; solubility [6]: > 10 mg/mL; half-life [7]: 6 h; half-life [8]: > 5 h; Cmax [9]: 14 µM; half-life [10]: 1.87 h
16 | O=C(Nc1ccccc1-c1cn2c(CN3CCNCC3)csc2n1)c1cc2ccccc2s1 | 24 | 253 | 
17 | COc1ccc(C(=O)Nc2ccccc2-c2cn3c(CN4CCNCC4)csc3n2)c(OC)c1 | 31 | 197 | 
18 | O=C(Nc1ccccc1-c1cn2c(CN3CCNCC3)csc2n1)c1cccc(SC(F)F)c1 | 0.51 | 808 | 
19 | O=C(Nc1ccccc1-c1cn2c(CN3CCNCC3)csc2n1)c1ccc2occc2c1 | 6.9 | 380 | 
20 | COc1cc(C(=O)Nc2ccccc2-c2cn3cc(CN(C)C)sc3n2)cc(OC)c1OC | 4.8 | 295 | 
21 | O=C(Nc1ccccc1-c1cn2c(CN3CCNCC3)csc2n1)c1ccc2ccccc2n1 | 0.99 | 440 | 
22 | O=C(Nc1ccccc1-c1cn2c(CN3CCNCC3)csc2n1)C1CCCC1 | 130 | 383 | 
23 | COc1cc(C(=O)Nc2ccccc2-c2cn3ccsc3n2)cc(OC)c1OC | 2.5 | 272 | solubility [6]: < 0.1 mg/mL; half-life [8]: 0.0833 h; half-life [10]: 0.167 h
24 | O=C(Cc1ccccc1)Nc1ccccc1-c1cn2c(CN3CCNCC3)csc2n1 | 14 | 130 | 
25 | O=C(Nc1ccccc1-c1cn2c(CN3CCNCC3)csc2n1)c1cnccn1 | 1.7 | 270 | 
26 | COc1cc(C(=O)Nc2ccccc2-c2cn3cc(CN4CCNCC4)sc3n2)cc(OC)c1OC | 3.2 | 257 | 
